Screening data deposited in PubChem BioAssay by several laboratories.
FLuc act counter – firefly luciferase counter-screen for stimulation assays | P08659 | ATPlite luciferase biochemical, luminescence, 10 min; 0 = ATP-free wells, 1 = DMSO control | activation factor at 10 µM | 200,000 tested, under 10 active | AID 1027;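 active means luciferase activation factor, scaled between plate controls, of at least 2 with compound at 10 µM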
Target sequence (P08659 whole entry, looked up): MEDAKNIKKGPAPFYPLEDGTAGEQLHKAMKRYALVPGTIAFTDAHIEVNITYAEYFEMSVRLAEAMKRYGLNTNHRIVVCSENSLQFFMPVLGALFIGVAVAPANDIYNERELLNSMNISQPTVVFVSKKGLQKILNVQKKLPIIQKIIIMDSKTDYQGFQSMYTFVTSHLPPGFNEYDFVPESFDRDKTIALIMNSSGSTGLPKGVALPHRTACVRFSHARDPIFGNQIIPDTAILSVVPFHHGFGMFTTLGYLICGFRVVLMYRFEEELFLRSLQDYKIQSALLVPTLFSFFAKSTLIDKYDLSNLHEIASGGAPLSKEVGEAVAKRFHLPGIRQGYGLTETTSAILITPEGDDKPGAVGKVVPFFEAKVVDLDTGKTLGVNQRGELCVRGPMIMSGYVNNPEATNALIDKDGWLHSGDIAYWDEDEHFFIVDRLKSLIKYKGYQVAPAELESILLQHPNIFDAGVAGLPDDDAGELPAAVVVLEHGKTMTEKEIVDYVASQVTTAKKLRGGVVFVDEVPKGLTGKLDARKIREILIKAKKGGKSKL
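Assay system: Luciferase/luciferin detection reagent, cell-free biochemical luciferase assay / Read-out: luciferase activation / Benchmarks: No-ATP low control, compound-free enzyme-plus-ATP high control / Medium: PBS buffer for ATP / Detection: luminescence measurement of luciferase light output / Schedule: 10 min at ambient temperature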
APP 5'UTR act – APP 5'UTR luciferase reporter activation; 1% of 190,000 active; activation, % at 2 µM; SH-SY5Y APP 5'UTR luciferase reporter, luminescence; zero percent = DMSO vehicle wells;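 active means activation above a set limit, based on mean plus 3 SD of controls, cut at about 140% in these data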
STAT1 act – STAT1 signaling activation. activation (% of control), % at 5.5 µM. NIH 3T3 STAT1-luciferase reporter, IFN-gamma, luminescence; 100% = IFN-gamma alone, no compound. 2.6% of 200,000 active;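 active means activation above the screen-wide mean activation plus 3 SD, cut at about 130% in these data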
NF-kB expr up – compounds increasing NF-kB expression in human neuronal cells; 1.6% of 190,000 active; AID 1239; NF-kB reporter expression; hits give high values; fold change at 12.5 µM; in the data active means fold change above about 3.3
FLuc inhib CS – Photinus pyralis luciferase inhibition counter-screen. AID 1006. ATPLite firefly luciferase biochemical luminescence, 10 min. inhibition, % at 10 µM. 1.5% of 200,000 active;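 active means inhibition above about 50% when tested at 10 µM, limit read from the data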
Each line names hits and unclear results; the compound was inactive in the other large screens. An excerpt weighted towards active compounds, which were near 4.1% of everything screened.

COC(=O)Cc1ccc2oc(-c3cccnc3)nc2c1	none
COc1ccc(NC(=O)C2CCCO2)cc1Cl (stereo not drawn)	none
O=C(NC(=S)Nc1cccnc1)c1cccs1	none
CC(=O)Nc1ccc(-c2cn3cc(C)ccc3n2)cc1	APP 5'UTR act 149, STAT1 act 130, NF-kB expr up 5.9, FLuc inhib CS 84
COc1ccc(CCNC(=O)c2cc(-c3cccs3)on2)cc1OC	none
O=C(/C=C/c1ccco1)Nc1ccc2c(c1)OCO2	NF-kB expr up 4.64, FLuc inhib CS 65.9
Cc1cc(NC(=O)C2CC(=O)N(c3ccccc3)C2)no1 (stereo not drawn)	none
Cc1ccc2nc(-c3ccc4c(c3)OCCO4)cc(C(=O)O)c2c1	FLuc inhib CS 74.2
Nc1n[nH]c(=S)n1/N=C1/C(=O)Nc2ccccc21	FLuc inhib CS 69.9
C/C(=N\NC(=O)c1ccccc1)c1ccccc1F	STAT1 act 132
O=C(NC(=S)Nc1ccccc1O)c1ccccc1Cl	none
COc1ccc(-n2c(C)cc(/C=C(\C#N)C(=O)NCc3ccco3)c2C)cc1	none
Oc1oc(-c2ccccc2)nc1/C=N/c1ccccn1	STAT1 act 129
Cc1noc(NS(=O)(=O)c2ccc(N/C=C\C(=O)c3ccc(F)cc3)cc2)c1C	none
Cc1ccc(C)c(NC(=O)c2ccc3ccccc3n2)c1	NF-kB expr up 8.5, FLuc inhib CS 56
O=C1CCCC/C1=C/Nc1ccc(C(=O)O)cc1	none (no result: APP 5'UTR act)
CC(C)(C)C(=O)NC(NC(=S)Nc1sc2c(c1C#N)CCCC2)C(Cl)(Cl)Cl (stereo not drawn)	none
C/C(=N\NC(=O)C1(C)NC(C)(C)Cc2ccccc21)c1ccccc1 (stereo not drawn)	none
N/C(=N\OC(=O)c1ccc([N+](=O)[O-])cc1)c1cccnc1	FLuc inhib CS 94.2
Cc1cccc(C(=O)N2CCN(c3ncnc4c3cnn4-c3ccccc3)CC2)c1	none
CCCC(=O)Nc1cc(-c2nc3ncccc3o2)ccc1C	none
CC1CC(C)(C)NC(=S)N1CCCC(=O)N1CCN(c2ccc(F)cc2)CC1 (stereo not drawn)	none
N/C(=N\OC(=O)c1ccccc1[N+](=O)[O-])c1cccnc1	none
CCOC(=O)c1ccc2nc(C)c(CCC(C)=O)c(Cl)c2c1	STAT1 act 129
Cn1cc(CN2CCN(Cc3ccccc3)C(CCO)C2)c(-c2ccccc2)n1 (stereo not drawn)	none
Clc1ccc2oc(-c3ccccc3)cc(=NCCCN3CCOCC3)c2c1	STAT1 act 146.6
CCOC(=O)c1sc(NC(=O)c2ccc(C)o2)nc1C	FLuc inhib CS 69
Cc1cc(C(=O)Nc2nnc(C3CCCCC3)s2)no1	none
CCOC(=O)c1cc(C(=O)Nc2ccccc2F)nn1C	STAT1 act 133, NF-kB expr up 5.9
CCCc1cc(=O)[nH]c(SCC(=O)Nc2cc(C)on2)n1	none
COc1ccc(-n2ncc(N(C)n3cccc3)c(Cl)c2=O)cc1	STAT1 act 134, NF-kB expr up 3.7, FLuc inhib CS 54
Cc1cc(C)n(CC(=O)O)c(=O)c1[N+](=O)[O-]	none
COc1ccc(NC(=S)Nc2cccc(S(=O)(=O)N3CCCCC3)c2)cc1	none
CSc1ccc(/C=N/NC(=O)c2ccc(O)cc2)cc1	FLuc inhib CS 71.1
Cc1cccc(-n2ncc3c(N4CCOCC4)ncnc32)c1	FLuc inhib CS 94.4
COc1ccc([N+](=O)[O-])cc1NC(=O)C(C)Sc1nc(C)c(C)c(C)n1 (stereo not drawn)	none
Cc1ccc2nsnc2c1NS(=O)(=O)c1c(C)ccc2nsnc12	none
COc1cccc(NC(=O)Nc2ccc(C)c(Cl)c2)c1	STAT1 act 133
O=C(N/N=C/c1sc(=O)n(-c2ccccc2)c1Cl)c1ccccc1	STAT1 act 147, FLuc inhib CS 67
O=C(Nc1ccccn1)c1ccc([N+](=O)[O-])cc1Cl	none
CCNC(=O)Nc1nc2ccccc2s1	STAT1 act 146
O=C(NCc1ccccc1)c1cc(-c2ccco2)on1	none
Nc1cccc(C(=O)OCC(=O)Nc2cccc3c2C(=O)c2ccccc2C3=O)c1	none
COc1ccc(C(=O)Nc2cccc(C)c2)cc1	APP 5'UTR act 142, STAT1 act 138, NF-kB expr up 6, FLuc inhib CS 77
CSc1ccc(/C=N/NC(=O)c2ccccc2Cl)cc1	STAT1 act 133.4 (no result: NF-kB expr up)
CCCc1cc(=O)n2[nH]c(-c3ccc(Br)cc3)cc2n1	STAT1 act 143.8
Cc1cccc2[nH]c(-c3ccc(NC(=O)c4ccco4)cc3)nc12	STAT1 act 130.2
CCS(=O)(=O)n1nc(-c2ccccc2)cc1N	none
CC(=O)Nc1cccc(/C(C)=N/NC(=O)c2cccs2)c1	STAT1 act 140
Cc1nnc(NC(=O)c2ccco2)s1	none
S=c1[nH]ncn1/N=C/c1ccc(N2CCOCC2)cc1	FLuc inhib CS 87 (no result: APP 5'UTR act)
COc1ccc(-c2[nH]ncc2N=Nc2cc(C)cc(C)c2)cc1	none
CCc1ccc(NC2=NCC(c3ccccc3)S2)cc1 (stereo not drawn)	STAT1 act 130
O=C(CSc1nc2ccccc2o1)Nc1nc2ccc(Br)cc2s1	none
COC(=O)c1ccc(NC(=O)C(=O)N2CCN(C(=S)Nc3cccc(OC)c3)CC2)cc1	none
CC(=O)N(C)c1ccc(NC(=O)Nc2ccccc2C)cc1	FLuc inhib CS 54.5
Cc1ccc2nc3ccc(N4CCN(C)CC4)nn3c(=O)c2c1	STAT1 act 136.6
CCC(=O)Nc1sc(C(=O)Nc2ccccc2F)c(C)c1C(=O)OC	STAT1 act 131
COc1ccc(C(=O)OCc2csc(C)n2)c(O)c1	STAT1 act 138.7
COc1ccc(-c2cc(CS(=O)(=O)c3ccccc3)on2)cc1	STAT1 act 142.4
CN(Cc1ccco1)C(=O)Cn1nc(-c2ccc(Cl)cc2)ccc1=O	none
COc1cc(/C=C/C(=O)CC(=O)/C=C/c2ccc(O)c(OC)c2)ccc1O	NF-kB expr up 7.39
O=C(NC(=S)Nc1ccc2c(c1)OCO2)c1ccc(Cl)cc1	APP 5'UTR act 165, STAT1 act 130
Cc1ccc(NC(=S)c2ccccc2)cc1	STAT1 act 139.2
CCc1nnc(NC(=O)CSc2nnc(CNc3ccc(F)cc3)n2C2CCCCC2)s1	none
CC(=O)Nc1ccc(NC(=O)/C=C/c2ccc3c(c2)OCO3)cc1	none
CCn1c(C)nc2cc(C(=O)N/N=C/c3ccc(O)cc3)ccc21	none
C=CCc1ccc(OCc2ccc(C(=O)OC)o2)c(OC)c1	NF-kB expr up 3.4
CC(=O)c1cccc(NC(=O)c2ccoc2C)c1	none
O=C(CSc1nc(C2CCCCC2)n(-c2ccccc2)n1)NCC(F)(F)F	none
Cc1ccc(Oc2ccc(Oc3ccc(C)cc3)nn2)cc1	none
CC(COc1ccccc1)N1CCC(CO)(Cc2ccccc2)CC1 (stereo not drawn)	NF-kB expr up 4.39
Cn1c(SCc2cccc(Cl)c2)nc(C(F)(F)F)cc1=O	none
